The values that follow come from ChEMBL document CHEMBL3797181, “Structure-Based Optimization of a Small Molecule Antagonist of the Interaction Between WD Repeat-Containing Protein 5 (WDR5) and Mixed-Lineage Leukemia 1 (MLL1)” (J Med Chem, 2016).

Positions of bridges follow the written chain, without caps; N, C: chain ends. Non-standard residues stand in square brackets, D forms with d. Residues, ends and D or L forms follow the SMILES beside them. *: point of attachment. d(αMeK) = C[C@@](N)(CCCCN)C(=O)O; dPhg = N[C@@H](C(=O)O)c1ccccc1; Isobutyryl = CC(C)C(=O)*; Abu = CC[C@H](N)C(=O)O

The nature of series [1]: Apparent solubility of compound in methanol. It counts as physicochemical.
Series [2] is described as follows: Apparent solubility of compound in acetonitrile. It is filed as physicochemical.
Series [3] in a line: Apparent solubility of compound in DMSO. It is filed as physicochemical.
The nature of series [4]: Cmax in NOD/SCID mouse plasma at 3 mg/kg, iv up to 24 hrs. It counts as ADME, organism-based. Further details: dose 3 mg/kg, route intravenous. The procedure, abridged:
(§1)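 Female NOD-SCID mice, n = 3 per route, received 3 mg/kg IV or 30 mg/kg IP, with an undosed control group (n = 3). Blood was drawn at 5, 15, 30 min and 1, 2, 4, 6 and 24 h. Plasma was separated by centrifugation and stored at −80 °C until analysis. Cmax, Tmax, t1/2, AUC, Cl and VD were derived.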

Series [5] is described as follows: Clearance in NOD/SCID mouse plasma at 3 mg/kg, iv up to 24 hrs. It is filed as ADME, organism-based. The procedure, abridged:
as §1

Series [6] is described as follows: Metabolic stability in mouse plasma assessed as parent compound remaining after 0.5 hrs. It is filed as ADME, cell-free. As to conditions: read-out: Stability.
Series [7] in a line: Apparent permeability from apical to basolateral side in human Caco2 cells. It counts as ADME, cell-based. As to conditions: Caco-2.
The nature of series [8]: Tmax in NOD/SCID mouse plasma at 30 mg/kg, ip. It is filed as ADME, organism-based. The procedure, abridged:
as §1

Series [9] in a line: Bioavailability in NOD/SCID mouse plasma at 30 mg/kg, ip up to 24 hrs. It counts as ADME, organism-based.
Series [10] in a line: AUC in NOD/SCID mouse plasma at 30 mg/kg, ip up to 24 hrs. It counts as ADME, organism-based. On the set-up: dose 30 mg/kg, time < 24 hr, route intraperitoneal. In short, it runs like this:
as §1

The nature of series [11]: Tmax in NOD/SCID mouse plasma at 3 mg/kg, iv. It counts as ADME, organism-based. In short, it runs like this: as §1
A short description of series [12]: Volume of distribution in NOD/SCID mouse plasma at 3 mg/kg, iv up to 24 hrs. It is filed as ADME, organism-based. The procedure, abridged: as §1
A short description of series [13]: Apparent permeability from basolateral to apical side in human Caco2 cells. It is filed as ADME, cell-based. As to conditions: Caco-2. (Caco-2 cells form a polarised layer with tight junctions and transporters.)
The nature of series [14]: Half life in NOD/SCID mouse plasma at 3 mg/kg, iv. It counts as ADME, organism-based. In short, it runs like this: as §1
A short description of series [15]: Cmax in NOD/SCID mouse plasma at 30 mg/kg, ip up to 24 hrs. It counts as ADME, organism-based. On the set-up: dose 30 mg/kg, route intraperitoneal. The procedure, abridged: as §1
The nature of series [16]: AUC in NOD/SCID mouse plasma at 3 mg/kg, iv up to 24 hrs. It counts as ADME, organism-based. Further details: time < 24 hr, dose 3 mg/kg, route intravenous. The procedure, abridged: as §1
Series [17] can be described thus: Metabolic stability in mouse liver microsomes assessed as parent compound remaining after 0.5 hrs. It counts as ADME. The note with it: read-out: Stability. (Liver microsomes are vesicles of endoplasmic reticulum, rich in cytochrome P450 enzymes.)
The subject of a further series is MV4-11. Nature of the series: Growth inhibition of human MV4-11 cells assessed as reduction in cell viability after 3 days. It is filed as functional. The note with it: MV4-11, 72 h.
Series [18] can be described thus: Growth inhibition of human KOPN8 cells assessed as reduction in cell viability after 3 days. It counts as functional. As to conditions: KOPN-8, 72 h.
Series [19] in a line: Growth inhibition of human MOLM13 cells assessed as reduction in cell viability after 3 days. It counts as functional. The note with it: MOLM-13, 72 h.

By Cmax is commonly meant the peak of the concentration-time curve. As usually defined, the clearance is the rate of elimination divided by the concentration. As usually defined, the Papp A→B is the apparent permeability from the apical to the basolateral side of a cell layer. As usually defined, the Tmax is the time from dosing to the highest level. One may read the bioavailability as dose-corrected exposure relative to a reference, in per cent. The term AUC denotes concentration integrated over time. As usually defined, the Vd is a proportionality between amount in the body and measured concentration, not a real space. Higher therefore signals wide distribution into tissue. Broadly, the Papp B→A is the apparent permeability from the basolateral to the apical side of a cell layer. By half-life is commonly meant how long it takes for the measured level to halve. A lower half-life goes with fast loss. By GI50 is commonly meant the concentration at which growth is held to half of that of the control.

For `Cc1cccc(C(=O)Nc2cc(-c3ccccc3CN3CCOCC3)ccc2N2CCN(C)CC2)c1`, the solubility entry in [1], in [2] and in series [3] was “soluble” in each case.

Regarding `CN1CCN(c2ccc(-c3cccc(CN4CCOCC4)c3)cc2NC(=O)c2c[nH]c(=O)cc2C(F)(F)F)CC1`, the Cmax in series [4] amounted to 1.26 µM; in [15], 6.85 µM. This molecule had a clearance in [5] of 53.9 mL/min/kg. Further, the remaining at 0.5 h was 100% in series [6] and 85% in series [17]. The Papp A→B in series [7] was 0.1 ×10⁻⁶ cm/s. For the same molecule, the figures for the time to peak (Tmax) in series [8] and in series [11] were 15 min and 5 min, respectively. The molecule also registered a bioavailability in [9] of 67%. Moreover, the AUC at 24 h in series [10] was 6810 ng·h/mL; in series [16], 1010 ng·h/mL. The same molecule registered a volume of distribution (Vd) in series [12] of 15.6 L/kg. Besides, the Papp B→A in series [13] turned out to be 16.8 ×10⁻⁶ cm/s. In series [14], the half-life is 287 min.

As for `Cc1cccc(C(=O)Nc2cc(-c3ccc(CN4CCOCC4)cc3)ccc2N2CCN(C)CC2)c1`, the solubility result in series [1], in [2] and in [3] was “soluble” in each case.

Turning to `Cc1cccc(C(=O)Nc2cc(-c3ccc(N4CCCC4)cc3)ccc2N2CCN(C)CC2)c1`, the solubility result in series [1], in series [2] and in [3] was “soluble” throughout.

`Cc1cccc(C(=O)Nc2cc(-c3cccc4c3OCC4)ccc2N2CCN(C)CC2)c1`: the solubility result in [1], in series [2] and in [3] was “soluble” in each case.

Turning to `Cc1cccc(C(=O)Nc2cc(-c3cccc(N4CCCC4)c3)ccc2N2CCN(C)CC2)c1`, the solubility result in series [1], in series [2] and in [3] was “soluble” throughout.

For `Cc1cccc(C(=O)Nc2cc(-c3cccc(CN4CCOCC4)c3)ccc2N2CCN(C)CC2)c1`, the solubility entry in [1], in series [2] and in series [3] was “soluble” in each case.

Consider `Cc1cccc(C(=O)Nc2cc(-c3ccc4c(c3)CCO4)ccc2N2CCN(C)CC2)c1`, for which the solubility result in series [1], in series [2] and in series [3] was “soluble” in each case.

Consider `CC[C@@H]1NC(=O)[C@H](CCCNC(=N)N)NC(=O)[C@](C)(NC(=O)C(C)C)CCCCNC(=O)[C@@H](c2ccccc2)NC1=O` (Isobutyryl-[d(αMeK)]R[Abu][dPhg]; lactam 1-C), for which the 50% growth inhibitory concentration (GI50) in the series on MV4-11 came to 12.4 µM; in series [18] it was 29.7 µM; in series [19] it was 24 µM.
